Source: ChEMBL document CHEMBL1687750, “Nonclinical pharmacokinetics of oseltamivir and oseltamivir carboxylate in the central nervous system” (Antimicrob Agents Chemother, 2009)
pIC50: −log10 of the molar value.

Tests used:
[1] = Prodrug conversion in 7 days old male rat liver S9 fractions assessed as oseltamivir carboxylate generation rate assessed per mg of protein per min; type: ADME, subcellular, S9 fraction
Procedure, shortened: (§1)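 S9 from brain or liver (rat S9 made by homogenizing tissue in ~4 ml Tris-sucrose buffer per g, supernatant after 9,000 × g at 10°C; pooled human brain and liver S9 also used), protein by bicinchoninic acid assay. Oseltamivir: triplicate, 10 μM 14C-oseltamivir final, 1.0 mg S9 protein, 100 mM Tris-HCl pH 7.4, 30 min at 37°C, quenched with TCA-acetonitrile.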

[2] = AUC (0 to infinity) ratio in brain to plasma in perfused Sprague-Dawley rat at 30 mg/kg, iv; type: ADME, organism-based; design: dose 30 mg/kg, route intravenous; conditions: brain and plasma, read-out: Ratio AUC
Procedure, shortened: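 Nonfasted adult rats received 30 mg/kg in aqueous 0.9% NaCl (pH 4.0) by slow tail-vein injection over 20–30 s. Groups were sampled at 5 min and 0.25, 0.5, 1, 2, 4 and 8 h, with 4–5 rats per time point, under terminal isoflurane. Blood was taken by heart puncture and CSF from the cisterna magna. Brains were homogenized either unperfused or after transcardial saline perfusion. Samples were assayed by LC-MS/MS, and pooled composite data were analyzed noncompartmentally.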

[3] = Prodrug conversion in 42 days old female rat brain S9 fractions assessed as conversion of oseltamivir to oseltamivir carboxylate; type: ADME, tissue-based
Procedure, shortened: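 Rat brain or liver S9 (9,000 × g supernatant; 1.0 mg protein) was incubated in triplicate with 10 µM 14C-oseltamivir (final) in 100 mM Tris-HCl pH 7.4 for 30 min at 37°C. Reactions were quenched with TCA-acetonitrile, and the fraction converted to OC was measured by radioflow HPLC with fractionation. Rate was calculated as (pmol/ml substrate × fraction hydrolyzed)/(mg protein/ml × time), minus the no-protein background.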

[4] = biological target: ATP-dependent translocase ABCB1 (Homo sapiens, UniProt P08183); test: Inhibition of human MDR1-mediated digoxin permeability expressed in pig LLC-PK1 cells; type: cell-based
Procedure, shortened: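 P-gp-transfected LLC-PK1 monolayers were used, with labeled digoxin (10 nM) as substrate and unlabeled oseltamivir (0.1–10 mM) added to both donor and receiver sides. Transport was bidirectional at 37°C under 5% CO2, with the acceptor side sampled up to 3 h and counted by scintillation. Three inserts were used per condition, and IC50 was derived from inhibition of digoxin transport.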

[5] = Prodrug conversion in human brain S9 fractions assessed as conversion of oseltamivir to oseltamivir carboxylate; type: ADME; procedure, shortened: as §1

Chain of ATP-dependent translocase ABCB1 (P08183 whole entry): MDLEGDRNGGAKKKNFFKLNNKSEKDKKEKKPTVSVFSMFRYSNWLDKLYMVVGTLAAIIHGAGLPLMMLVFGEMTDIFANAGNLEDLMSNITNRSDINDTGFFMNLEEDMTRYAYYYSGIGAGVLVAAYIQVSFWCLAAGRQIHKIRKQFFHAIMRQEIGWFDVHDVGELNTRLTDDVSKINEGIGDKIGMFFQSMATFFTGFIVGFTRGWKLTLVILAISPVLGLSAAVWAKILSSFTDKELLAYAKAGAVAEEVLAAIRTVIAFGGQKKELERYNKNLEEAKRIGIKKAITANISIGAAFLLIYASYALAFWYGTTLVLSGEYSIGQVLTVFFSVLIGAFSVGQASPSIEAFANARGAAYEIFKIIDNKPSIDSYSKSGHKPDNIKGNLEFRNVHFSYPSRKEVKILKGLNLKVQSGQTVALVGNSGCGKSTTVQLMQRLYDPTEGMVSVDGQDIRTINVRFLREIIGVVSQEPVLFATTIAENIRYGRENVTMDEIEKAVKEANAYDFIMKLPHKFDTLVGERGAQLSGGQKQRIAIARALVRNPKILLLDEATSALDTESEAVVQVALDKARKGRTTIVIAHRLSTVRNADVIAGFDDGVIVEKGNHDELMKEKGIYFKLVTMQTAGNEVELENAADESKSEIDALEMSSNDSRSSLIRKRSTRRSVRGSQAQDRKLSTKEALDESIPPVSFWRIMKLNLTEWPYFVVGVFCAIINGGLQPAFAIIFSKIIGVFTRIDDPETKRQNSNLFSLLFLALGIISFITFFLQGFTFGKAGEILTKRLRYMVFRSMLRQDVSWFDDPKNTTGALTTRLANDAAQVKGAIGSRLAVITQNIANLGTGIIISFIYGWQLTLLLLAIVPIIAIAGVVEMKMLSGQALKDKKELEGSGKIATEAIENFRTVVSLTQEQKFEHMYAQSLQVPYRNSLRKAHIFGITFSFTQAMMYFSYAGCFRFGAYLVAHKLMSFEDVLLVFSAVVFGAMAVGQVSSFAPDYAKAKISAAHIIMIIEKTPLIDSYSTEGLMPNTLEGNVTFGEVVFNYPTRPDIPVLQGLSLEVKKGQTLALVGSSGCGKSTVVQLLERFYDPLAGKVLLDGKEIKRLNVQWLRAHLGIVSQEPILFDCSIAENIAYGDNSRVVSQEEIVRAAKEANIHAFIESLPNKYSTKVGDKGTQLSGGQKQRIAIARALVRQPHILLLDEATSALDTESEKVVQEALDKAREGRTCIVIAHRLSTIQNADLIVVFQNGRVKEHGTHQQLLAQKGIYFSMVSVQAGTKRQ

Activity [1]: 0.33 pmol/s | Kp [2]: 0.21 | Activity [3]: 0.18% | pIC50 [4]: 2.89 | Activity [5]: 0.12% | Activity ([5]; BLD = below limit of detection): BLD
Structure (SMILES): CCOC(=O)C1=C[C@@H](OC(CC)CC)[C@H](NC(C)=O)[C@@H](N)C1 [OSELTAMIVIR]
